Laboratory results: ChEMBL document CHEMBL3352144, “Cytotoxic Spliceostatins from Burkholderia sp. and Their Semisynthetic Analogues” (J Nat Prod, 2014)

Tests used:
[1] = system: NCI-N87; assay: Cytotoxicity against human NCI-N87 cells after 4 days by MTS/cell proliferation assay; format: functional, cell-based; details: NCI-N87, 96 h
How it was run: (§1)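 Cells seeded in 96-well plates and dosed next day with 10 concentrations in 3-fold serial dilution, in duplicate. Incubated 4 days at 37 °C/5% CO2. Viability read by MTS or CellTiter-Glo luminescence. IC50 from four-parameter logistic fit.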

[2] = system: BT-474; assay: Cytotoxicity against human BT474 cells after 4 days by MTS/cell proliferation assay; format: functional, cell-based; details: BT-474, 96 h; how it was run: as §1
[3] = system: MDA-MB-468; assay: Cytotoxicity against human MDA-MB-468 cells after 4 days by MTS/cell proliferation assay; format: functional, cell-based; details: MDA-MB-468, 96 h; how it was run: as §1
[4] = 1-Octanol-buffer partition coefficient, log D of the compound at pH 7.4 by shake flask method; format: physicochemical
How it was run: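 Shake-flask partition: 10 mM DMSO stock added to 1-octanol/pH 7.4 phosphate buffer (1:1, mutually presaturated), mixed 15 min at room temperature, centrifuged 1006g 10 min to split phases. Each phase was sampled, diluted and quantified by LC-MS/MS. Run in duplicate, typical CV ~20%.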

[5] = system: NCI-H1975; assay: Cytotoxicity against human NCI-H1975 cells after 4 days by MTS/cell proliferation assay; format: functional, cell-based; details: NCI-H1975, 96 h; how it was run: as §1
[6] = Cytotoxicity against human MDA-MB-DYT2 cells after 4 days by MTS/cell proliferation assay; format: functional, cell-based; details: 96 h; how it was run: as §1

Row | SMILES | IC50 [1] | IC50 [2] | IC50 [3] | logD [4] | IC50 [5] | IC50 [6]
1 | CC(=O)O[C@@H](C)/C=C\C(=O)N[C@@H]1C[C@H](C)[C@H](C/C=C(C)/C=C/[C@@H]2C[C@](O)(CCl)C[C@@H](CC(=O)O)O2)O[C@@H]1C | 0.641 nM | 1.85 nM | 1.35 nM |  |  | 
2 | CC(=O)O[C@@H](C)/C=C\C(=O)N[C@@H]1C[C@H](C)[C@H](C/C=C(C)/C=C/[C@@H]2C[C@]3(CO3)C[C@@H](CC(=O)O)O2)O[C@@H]1C | 2 nM | 4.8 nM | 3.4 nM | 0.077 | 3.6 nM | 9.1 nM
3 | C=C1C[C@@H](CC(=O)O)O[C@H](/C=C/C(C)=C/C[C@@H]2O[C@H](C)[C@H](NC(=O)/C=C\[C@H](C)OC(C)=O)C[C@@H]2C)C1 |  |  |  |  | 30 nM | 
4 | C=C1C[C@@H](CC(=O)O)O[C@H](/C=C/C(C)=C/C[C@@H]2O[C@H](C)[C@H](NC(=O)/C=C\[C@H](C)OC(C)=O)C[C@@H]2C)[C@H]1O |  |  |  |  | 950 nM | 
5 | CC(=O)O[C@@H](C)/C=C\C(=O)N[C@@H]1C[C@H](C)[C@H](C/C=C(C)/C=C/[C@@H]2CC(C)=CC(=O)O2)O[C@@H]1C | 3.67 nM | 3.72 nM | 1.56 nM |  |  | 4.16 nM
6 | CC(=O)O[C@@H](C)/C=C\C(=O)N[C@@H]1C[C@H](C)[C@H](C/C=C(C)/C=C/C(=O)O)O[C@@H]1C | > 100 nM | > 100 nM |  |  |  | > 100 nM
7 | CC(=O)O[C@@H](C)/C=C\C(=O)N[C@@H]1C[C@H](C)[C@H](C/C=C(C)/C=C/[C@@H]2C[C@](O)(CCl)C[C@@H](CC(=O)OC[C@@]3(O)[C@H](O)[C@@H](/C=C/C(C)=C/C[C@@H]4O[C@H](C)[C@H](NC(=O)/C=C\[C@H](C)OC(C)=O)C[C@@H]4C)O[C@](C)(O)[C@@H]3O)O2)O[C@@H]1C | 1.86 nM | 3.82 nM |  |  |  | 3.07 nM
8 | CC(=O)O[C@@H](C)/C=C\C(=O)N[C@@H]1C[C@H](C)[C@H](C/C=C(C)/C=C/[C@H]2O[C@@H]3CC(=O)O[C@@](CCl)(C3)[C@@H]2O)O[C@@H]1C | > 100 nM |  | > 100 nM |  |  | > 100 nM
9 | COC(=O)C[C@@H]1C[C@@]2(CO2)[C@H](O)[C@@H](/C=C/C(C)=C/C[C@@H]2O[C@H](C)[C@H](NC(=O)/C=C\[C@H](C)OC(C)=O)C[C@@H]2C)O1 | 0.78 nM | 0.88 nM |  | 2.23 |  | 1.25 nM
10 | CCCNC(=O)C[C@@H]1C[C@@]2(CO2)C[C@@H](/C=C/C(C)=C/C[C@@H]2O[C@H](C)[C@H](NC(=O)/C=C\[C@H](C)OC(C)=O)C[C@@H]2C)O1 | 6 nM | 2.5 nM | 1.7 nM | 3.72 | 2.4 nM | 
11 | CCCNC(=O)C[C@@H]1C[C@@]2(CO2)[C@H](O)[C@@H](/C=C/C(C)=C/C[C@@H]2O[C@H](C)[C@H](NC(=O)/C=C\[C@H](C)OC(C)=O)C[C@@H]2C)O1 | 0.64 nM | 0.19 nM | 0.11 nM | 2.21 | 0.28 nM | 0.29 nM
12 | CC(=O)O[C@H]1C(=O)[C@@]2(C)[C@H]([C@H](OC(=O)c3ccccc3)[C@]3(O)C[C@H](OC(=O)[C@H](O)[C@@H](NC(=O)c4ccccc4)c4ccccc4)C(C)=C1C3(C)C)[C@]1(OC(C)=O)CO[C@@H]1C[C@@H]2O [PACLITAXEL] | 7.53 nM | 8.36 nM | 7.17 nM |  | 7.94 nM | 6.08 nM
13 | CC(=O)O[C@@H](C)/C=C\C(=O)N[C@@H]1C[C@H](C)[C@H](C/C=C(C)/C=C/[C@H]2O[C@H](CC(=O)O)C[C@@]3(CO3)[C@@H]2O)O[C@@H]1C [THAILANSTATIN A] | 59 nM | 145 nM | 142 nM | -0.658 | 320 nM | 161 nM
14 | CC(=O)O[C@@H](C)/C=C\C(=O)N[C@@H]1C[C@H](C)[C@H](C/C=C(C)/C=C/[C@H]2O[C@H](CC(=O)O)C[C@@](O)(CCl)[C@@H]2O)O[C@@H]1C [THAILANSTATIN B] | > 100 nM | > 100 nM | > 100 nM |  |  | 
